Assay [1] has as its target T1, Phosphodiesterase 3 (Homo sapiens, UniProt Q14432+Q13370). Briefly: Effective dose against PDE-III for increase in contractility following administration to anaesthetised dogs. Particulars: Canis lupus familiaris; target entry is the homologue from another species.
For assay [2], the target named is T2, Phosphodiesterase 4 (Homo sapiens, UniProt P27815+Q08499+Q07343+Q08493). Put plainly: In vitro inhibition of PDE-IV isolated from guinea pig ventricle at 10 uM. As to conditions: Cavia porcellus, target entry is the homologue from another species. Type of assay: protein assay.
Assay [3] has as its target T1, Phosphodiesterase 3. Briefly: Percentage inhibition against PDE-III (phosphodiesterase III) in guinea pig ventricle at 10 uM. It counts as protein assay. As to conditions: Cavia porcellus, target entry is the homologue from another species.
Assay [4] has as its target T2, Phosphodiesterase 4. Put plainly: In vitro inhibition of PDE-IV isolated from guinea pig ventricle; Not determined. Type of assay: protein assay. Particulars: Cavia porcellus; target entry is the homologue from another species; concentration not given here. Put shortly:
(§1)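 PDE III and PDE IV were each prepared from guinea pig ventricle by anion-exchange chromatography. Activity was measured by the boronate column method with 1 μM cAMP as substrate.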

Assay [5] addresses T2, Phosphodiesterase 4. Put plainly: In vitro inhibition of PDE-IV isolated from guinea pig ventricle. Type of assay: protein assay, Cavia porcellus. As to conditions: target entry is the homologue from another species. Put shortly: as §1
In assay [6] the test system is cGMP-specific 3',5'-cyclic phosphodiesterase (Sus scrofa). Put plainly: In vitro inhibition of PDE-V isolated from porcine pulmonary artery at 100 uM.
Assay [7] has as its target T1, Phosphodiesterase 3. Put plainly: Percent inhibition of PDE 3 (phosphodiesterase III) from guinea pig ventricle at 10 uM (or 100 uM). It counts as protein assay. As to conditions: Cavia porcellus, target entry is the homologue from another species.
In assay [8] the target is cGMP-specific 3',5'-cyclic phosphodiesterase (Homo sapiens) (UniProt O76074). Briefly: In vitro inhibition of PDE-V isolated from porcine pulmonary artery at 10 uM. Particulars: Sus scrofa, target entry is the homologue from another species.
Assay [9] concerns the target T1, Phosphodiesterase 3. Briefly: Relative positive inotropic activity (ED50) and PDE 3 inhibition (IC50). It counts as protein assay. As to conditions: Cavia porcellus.
The target of assay [10] is T2, Phosphodiesterase 4. Put plainly: In vitro inhibition of PDE-IV isolated from guinea pig ventricle at 100 uM. Type of assay: protein assay. Particulars: Cavia porcellus, target entry is the homologue from another species.
Assay [11] concerns the target T1, Phosphodiesterase 3. Briefly: Inhibition of PDE 3 (phosphodiesterase III) from guinea pig ventricle. Type of assay: protein assay, Cavia porcellus. As to conditions: target entry is the homologue from another species. Summed up: as §1

`Cc1[nH]c(=O)c(C#N)cc1-c1ccncc1` showed an ED50 in assay [1] of 0.037 mg/kg.

In the case of `CCCSc1ccccc1-c1nc2ccc[nH]c-2n1`, the values for the inhibition in [2] and in [3] were 21% and 0%, respectively.

Take `OCCCOc1ccccc1-c1nc2ccc[nH]c-2n1`: the inhibition came to 30% in assay [2] and 0% in [3].

On to `CCOc1ccccc1-c1nc2ccc[nH]c-2n1`, for which the inhibition in assay [2] was 23%; in assay [3], 15%.

Turning to `CCCOc1ccccc1-c1cn2cccnc2n1`, the inhibition in assay [2] was found to be 16%; in assay [3], 2%.

Turning to `COc1ccccc1-c1nc2ccc[nH]c-2n1`, the inhibition in assay [4] came out at 1%; in [3], 13%.

`c1ccc(COc2ccccc2-c2nc3ccc[nH]c-3n2)cc1`: in [3], the inhibition was determined as 0%. In [5], the IC50 was 8 µM.

Consider `COc1ccccc1-c1nc2cc[nH]cc-2n1`, for which the inhibition in assay [2] came out at 20%; in assay [3], 6%.

Turning to `CCCOc1ccccc1-c1nc2ccc[nH]c-2n1`, the inhibition in [3] came out at 0%. This compound also returned an IC50 in assay [5] of 11 µM.

As for `CN(C)CCCOc1ccccc1-c1nc2ccc[nH]c-2n1`, the inhibition turned out to be 7% in assay [2], 8% in assay [3] and 47% in assay [6].

Turning to `CCCCOc1ccccc1-c1nc2ccc[nH]c-2n1`, in assay [3], the inhibition came out at 0%. This compound also displayed an IC50 in [5] of 6 µM.

For the compound `COc1cc([S+](C)[O-])ccc1-c1nc2cccnc2[nH]1` (stereo not given), the ED50 in [1] amounted to 0.3 mg/kg. This compound showed an inhibition in [7] of 2%.

For `CC(C)(C)Oc1ccccc1-c1nc2ccc[nH]c-2n1`, the inhibition in assay [2] came to 0%; in [3], 0%; in assay [8], 29%.

`COc1cc([S+](C)[O-])ccc1-c1nc2cnccc2[nH]1` (stereo not given) [ISOMAZOLE]: the Ratio in assay [9] came out at 1.4. The results for the inhibition in assay [10] and in [7] were 2% and 23%, respectively. The same compound yielded an ED50 in assay [1] of 0.03 mg/kg. In assay [11], this compound displayed an IC50 of 42 µM.

In the case of `CC(C)COc1ccccc1-c1nc2ccc[nH]c-2n1`, the IC50 in assay [5] worked out at 3 µM.

Take `CC1(C)C(=O)Nc2ccc(C3=NNC(=O)CC3)cc21` [INDOLIDAN]: the Ratio in [9] was 0.01. Further, it took a dose of 0.007 mg/kg to reach the 50% effect level in assay [1] (ED50). The same compound registered an IC50 in assay [11] of 0.08 µM.

Regarding `CNCCCOc1ccccc1-c1nc2ccc[nH]c-2n1`, the inhibition was 5% in [2], 0% in [3] and 12% in [8].

The compound `O=C1CCC(c2ccc(-n3ccnc3)cc2)=NN1` had an ED50 in assay [1] of 0.05 mg/kg.

Take `OCCOc1ccccc1-c1nc2ccc[nH]c-2n1`: the figures for the inhibition in assay [2] and in assay [3] were 14% and 2%, respectively.

Regarding `CCCOc1ccccc1-c1nc2[nH]nnc2c(=O)[nH]1`, the inhibition amounted to 13% in [2] and 14% in [3].

With `CC(=O)Oc1ccccc1-c1nc2ccc[nH]c-2n1`, the inhibition stood at 0% in assay [2] and 2% in assay [3].

`c1c[nH]c2nc(-c3ccccc3OCC3CC3)nc-2c1`: in [3], the inhibition came to 15%. For the same compound, in [5], the IC50 was 37 µM.

As to `O=[N+]([O-])c1ccccc1-c1nc2ccc[nH]c-2n1`, the inhibition in [2] was 4%; in assay [3] it was 0%; in [8], 13%.

In [3], `CCCCCOc1ccccc1-c1nc2ccc[nH]c-2n1` registered an inhibition of 0%. For the same compound, the IC50 in [5] came out at 6 µM.

Take `ClCCCOc1ccccc1-c1nc2ccc[nH]c-2n1`: the inhibition in assay [3] amounted to 7%. In assay [5], this compound gave an IC50 of 9 µM.

Regarding `CCCCCOc1ccccc1-c1nc2cc[nH]cc-2n1`, the inhibition was determined as 50% in assay [2] and 20% in assay [3].

On to `c1c[nH]c2nc(-c3ccccc3OC3CCCC3)nc-2c1`, for which, in assay [3], the inhibition was found to be 12%. For the same compound, the IC50 in [5] was 19 µM.

For the compound `CCCNc1ccccc1-c1nc2ccc[nH]c-2n1`, the inhibition in [2] came to 11%; in assay [3], 0%.

Take `Oc1ccccc1-c1nc2ccc[nH]c-2n1`: the inhibition in [2] came out at 0%; in assay [3], 15%.

In assay [3], `CCCCCCOc1ccccc1-c1nc2ccc[nH]c-2n1` came in with an inhibition of 0%. The compound also registered an IC50 in [5] of 16 µM.

As a reminder, the ED50 is the dose at which the effect has come halfway, by size or by number of responders. Lower therefore signals an effect at a small dose. In general, inhibition refers to how much of the control response was suppressed. Lower therefore signals a response near the control. The term IC50 denotes the concentration that gives 50% inhibition. Lower therefore signals greater potency.
